Legend:
[1] = organism: Rattus norvegicus; experiment: Concentration of compound in liver of rats, pretreated with desmethylimipramine, assessed using [18F]- as radiotracer;Dose/g; type: ADME, organism-based; settings: in vivo
Outline: (§1)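 Female Sprague–Dawley rats (230–290 g) got DMI·HCl 10 mg/kg ip, or an equal volume of saline ip for controls, 30 min before iv [18F] tracer (5 µCi). Killed 1.5 h after tracer. Duplicate tissue samples were weighed and gamma counted. Values are decay-corrected % dose/g normalized to 250 g body weight, mean ± SEM, four rats per group.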

[2] = organism: Rattus norvegicus; experiment: Concentration of compound in right ventricle of rats, pretreated with desmethylimipramine, assessed using [18F]- as radiotracer;Dose/g; type: ADME, organism-based, Heart right ventricle; settings: in vivo; outline: as §1
[3] = organism: Rattus norvegicus; experiment: Desmethylimipramine blockade of compound with [3H]NE as radiotracer, and percentage change was measured in rat spleen; type: functional
Outline: (§2)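 Comparison study with [3H]NE (levo-[7-3H], 15–20 Ci/mmol) as tracer in female Sprague–Dawley rats (230–290 g). Rats were pretreated with DMI·HCl 10 mg/kg ip, or an equal volume of saline ip, 30 min before iv tracer. Value is the percent change in tissue tracer concentration versus saline controls; five rats per group.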

[4] = organism: Rattus norvegicus; experiment: Concentration of compound in right atrium of rats, pretreated with desmethylimipramine, assessed using [18F]- as radiotracer;Dose/g; type: ADME, organism-based, Cardiac atrium; settings: in vivo; outline: as §1
[5] = organism: Rattus norvegicus; experiment: Concentration of compound in spleen of rats, pretreated with desmethylimipramine, assessed using [18F]- as radiotracer;Dose/g; type: ADME, organism-based; settings: in vivo; outline: as §1
[6] = organism: Rattus norvegicus; experiment: Desmethylimipramine blockade of compound with [3H]NE as radiotracer, and percentage change was measured in rat right atrium; type: functional, Cardiac atrium; outline: as §2
[7] = organism: Rattus norvegicus; experiment: Desmethylimipramine blockade of compound with [3H]NE as radiotracer, and percentage change was measured in rat left atrium; type: functional, Cardiac atrium; outline: as §2
[8] = organism: Rattus norvegicus; experiment: Desmethylimipramine blockade of compound with [3H]NE as radiotracer, and percentage change was measured in rat blood; type: functional; outline: as §2
[9] = organism: Rattus norvegicus; experiment: Desmethylimipramine blockade of compound with [3H]-NE as radiotracer, and percentage change was measured in rat left ventricle; type: functional, Heart left ventricle; outline: as §2
[10] = organism: Rattus norvegicus; experiment: Concentration of compound in blood of rats, pretreated with desmethylimipramine, assessed using [18F]- as radiotracer;Dose/g; type: ADME, organism-based; settings: in vivo; outline: as §1
[11] = organism: Rattus norvegicus; experiment: Concentration of compound in left atrium of rats, pretreated with desmethylimipramine, assessed using [18F]- as radiotracer;Dose/g; type: ADME, organism-based, Cardiac atrium; settings: in vivo; outline: as §1
[12] = organism: Rattus norvegicus; experiment: Desmethylimipramine blockade of compound with [3H]NE as radiotracer, and percentage change was measured in rat right ventricle; type: functional, Heart right ventricle; outline: as §2
[13] = organism: Rattus norvegicus; experiment: Concentration of compound in left ventricle of rats, pretreated with desmethylimipramine, assessed using [18F]- as radiotracer;Dose/g; type: ADME, organism-based, Heart left ventricle; settings: in vivo; outline: as §1

CC(N)C(O)c1cc(O)ccc1F (stereo not drawn)
Dose [1]: 0.77%
Dose [2]: 0.2%
Change [3]: -86%
Dose [4]: 0.24%
Dose [5]: 0.2%
Change [6]: -95%
Change [7]: -95%
Change [8]: 55%
Change [9]: -97%
Dose [10]: 0.12%
Dose [11]: 0.24%
Change [12]: -96%
Dose [13]: 0.15%

— ChEMBL document CHEMBL1124031, “6-[18F]fluorometaraminol: a radiotracer for in vivo mapping of adrenergic nerves of the heart” (J Med Chem, 1988)
